In PMC4109633 (Drug Design, Development and Therapy, 2014):
Marks after values point to notes of the source that are not given here.

Tests used:
Format in all cases: cell-based
[1] = tested on: Salmonella typhimurium TA1535; test: Cytotoxicity in liquid medium; conditions: mean ± SEM
In short: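 TA1535 was grown in broth microdilution with test compound at 25, 50 or 100 µM. Viability was expressed as % of untreated control (mean ± SEM), triplicate.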

[2] = tested on: Salmonella typhimurium TA1535; test: Ames Salmonella/microsomal mutagenicity assay; conditions: presence of S9 mix, spontaneous 67.0±6.1
[3] = tested on: Salmonella typhimurium TA1535; test: Antimutagenicity assay against sodium azide; conditions: for NaN3 mutagenicity (revertant colonies/plate; mean ± SEM): NaN3 2 μg/plate, spontaneous 29.3±5.3
In short: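 TA1535 was exposed to test compound at 10 or 20 µM with NaN₃ (2 µg/plate) in two schemes. In pre-exposure, compound and bacteria were shaken 30 min at 37°C before mutagen was added. In co-exposure, bacteria, mutagen and compound were incubated together 30 min at 37°C. Cells were then plated on minimal glucose agar, and revertants counted at 48 h, in triplicate. Mutant frequency = mutant colonies/viable colonies.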

[4] = tested on: Salmonella typhimurium TA1535; test: Antimutagenicity assay against benzo[a]pyrene with S9 mix; conditions: for B[a]P mutagenicity (revertant colonies/plate; mean ± SEM): B[a]P 20 μM + S9 mix, spontaneous 105.0±13.1; for Mutant frequency (benzo[a]pyrene): mutant colonies/viable colonies; for Antimutagenic potential against B[a]P: low concentration investigated
[5] = co-exposure, 20 μM, mutant colonies/viable colonies
[6] = pre-exposure, 10 μM, mutant colonies/viable colonies
[7] = pre-exposure, 20 μM, mutant colonies/viable colonies
[8] = co-exposure, 10 μM, mutant colonies/viable colonies

## N#Cc1ccc(-c2ccc(-c3ccco3)o2)c(F)c1 [Compound 4a, 4-(2,2′-Bifuran-5-yl)-3-fluorobenzonitrile]
[1]; 25 μM
  Viability at fluoroarylbichalcophene concentrations (% of control): 100.0±8.5 % of control
[1]; 50 μM
  Viability at fluoroarylbichalcophene concentrations (% of control): 66.3±5.6 ^a % of control
[1]; 100 μM
  Viability at fluoroarylbichalcophene concentrations (% of control): 45.7±3.5 ^a % of control
[2]; 10 μM
  Fluoroarylbichalcophene mutagenicity (revertant colonies/plate; mean ± SEM): 63.3±5.5 revertant colonies/plate
[2]; 20 μM
  Fluoroarylbichalcophene mutagenicity (revertant colonies/plate; mean ± SEM): 69.7±7.0 revertant colonies/plate
[3]; co-exposure, 10 μM
  NaN3 mutagenicity (revertant colonies/plate; mean ± SEM): 75.0±2.3 revertant colonies/plate
[3]; co-exposure, 20 μM
  NaN3 mutagenicity (revertant colonies/plate; mean ± SEM): 34.3±4.9 revertant colonies/plate
[3]; [5]
  Mutant frequency (sodium azide): 0.69
[3]; pre-exposure, 10 μM
  NaN3 mutagenicity (revertant colonies/plate; mean ± SEM): 47.7±6.5 revertant colonies/plate
[3]; [6]
  Mutant frequency (sodium azide): 0.99
[3]; pre-exposure, 20 μM
  NaN3 mutagenicity (revertant colonies/plate; mean ± SEM): 26.0±5.5 revertant colonies/plate
[3]; [7]
  Mutant frequency (sodium azide): 0.52
[4]; co-exposure, 10 μM
  B[a]P mutagenicity (revertant colonies/plate; mean ± SEM): 270.0±19.0 revertant colonies/plate
  Mutant frequency (benzo[a]pyrene): 4.08
[4]; co-exposure, 20 μM
  B[a]P mutagenicity (revertant colonies/plate; mean ± SEM): 268.0±16.6 revertant colonies/plate
  Mutant frequency (benzo[a]pyrene): 4.14
[4]; pre-exposure, 10 μM
  B[a]P mutagenicity (revertant colonies/plate; mean ± SEM): 267.0±11.0 revertant colonies/plate
  Mutant frequency (benzo[a]pyrene): 4.04
[4]; pre-exposure, 20 μM
  B[a]P mutagenicity (revertant colonies/plate; mean ± SEM): 267.7±13.0 revertant colonies/plate
  Mutant frequency (benzo[a]pyrene): 4.14

## N#Cc1ccc(-c2ccc(-c3ccco3)o2)cc1F [Compound 4b, 4-(2,2′-Bifuran-5-yl)-2-fluorobenzonitrile]
[1]; 25 μM
  Viability at fluoroarylbichalcophene concentrations (% of control): 88.3±7.4 % of control
[1]; 50 μM
  Viability at fluoroarylbichalcophene concentrations (% of control): 64.7±6.6 ^a % of control
[1]; 100 μM
  Viability at fluoroarylbichalcophene concentrations (% of control): 29.0±3.1 ^a % of control
[2]; 10 μM
  Fluoroarylbichalcophene mutagenicity (revertant colonies/plate; mean ± SEM): 64.3±4.0 revertant colonies/plate
[2]; 20 μM
  Fluoroarylbichalcophene mutagenicity (revertant colonies/plate; mean ± SEM): 71.3±4.0 revertant colonies/plate
[3]; co-exposure, 10 μM
  NaN3 mutagenicity (revertant colonies/plate; mean ± SEM): 35.3±2.8 revertant colonies/plate
[3]; [8]
  Mutant frequency (sodium azide): 0.65
[3]; co-exposure, 20 μM
  NaN3 mutagenicity (revertant colonies/plate; mean ± SEM): 32.7±5.5 revertant colonies/plate
[3]; [5]
  Mutant frequency (sodium azide): 0.64
[3]; pre-exposure, 10 μM
  NaN3 mutagenicity (revertant colonies/plate; mean ± SEM): 69.7±8.0 revertant colonies/plate
[3]; [6]
  Mutant frequency (sodium azide): 1.28
[3]; pre-exposure, 20 μM
  NaN3 mutagenicity (revertant colonies/plate; mean ± SEM): 48.3±5.0 revertant colonies/plate
[3]; [7]
  Mutant frequency (sodium azide): 0.95
[4]; co-exposure, 10 μM
  B[a]P mutagenicity (revertant colonies/plate; mean ± SEM): 193.0±15.7 revertant colonies/plate
  Mutant frequency (benzo[a]pyrene): 3.00
[4]; co-exposure, 20 μM
  B[a]P mutagenicity (revertant colonies/plate; mean ± SEM): 154.7±16.5 revertant colonies/plate
  Mutant frequency (benzo[a]pyrene): 2.41
[4]; pre-exposure, 10 μM
  B[a]P mutagenicity (revertant colonies/plate; mean ± SEM): 239.3±10.5 revertant colonies/plate
  Mutant frequency (benzo[a]pyrene): 3.72
[4]; pre-exposure, 20 μM
  B[a]P mutagenicity (revertant colonies/plate; mean ± SEM): 238.0±7.6 revertant colonies/plate
  Mutant frequency (benzo[a]pyrene): 3.70

## N#Cc1ccc(-c2ccc(-c3cccs3)o2)c(F)c1 [Compound 4c, 3-Fluoro-4-(5-(thiophen-2-yl)furan-2-yl)benzonitrile]
[1]; 25 μM
  Viability at fluoroarylbichalcophene concentrations (% of control): 104.7±11.6 % of control
[1]; 50 μM
  Viability at fluoroarylbichalcophene concentrations (% of control): 61.0±7.0 ^a % of control
[1]; 100 μM
  Viability at fluoroarylbichalcophene concentrations (% of control): 2.7±0.4 ^a % of control
[2]; 10 μM
  Fluoroarylbichalcophene mutagenicity (revertant colonies/plate; mean ± SEM): 65.3±5.4 revertant colonies/plate
[2]; 20 μM
  Fluoroarylbichalcophene mutagenicity (revertant colonies/plate; mean ± SEM): 68.7±5.5 revertant colonies/plate
[3]; co-exposure, 10 μM
  NaN3 mutagenicity (revertant colonies/plate; mean ± SEM): 44.7±6.0 revertant colonies/plate
[3]; [8]
  Mutant frequency (sodium azide): 0.81
[3]; co-exposure, 20 μM
  NaN3 mutagenicity (revertant colonies/plate; mean ± SEM): 40.0±5.0 revertant colonies/plate
[3]; [5]
  Mutant frequency (sodium azide): 0.78
[3]; pre-exposure, 10 μM
  NaN3 mutagenicity (revertant colonies/plate; mean ± SEM): 51.0±6.6 revertant colonies/plate
[3]; [6]
  Mutant frequency (sodium azide): 0.93
[3]; pre-exposure, 20 μM
  NaN3 mutagenicity (revertant colonies/plate; mean ± SEM): 53.7±9.3 revertant colonies/plate
[4]; co-exposure, 10 μM
  B[a]P mutagenicity (revertant colonies/plate; mean ± SEM): 279.3±19.5 revertant colonies/plate
  Mutant frequency (benzo[a]pyrene): 4.43
[4]; co-exposure, 20 μM
  B[a]P mutagenicity (revertant colonies/plate; mean ± SEM): 269.3±9.0 revertant colonies/plate
  Mutant frequency (benzo[a]pyrene): 4.41
[4]; co-exposure
  Antimutagenic potential against B[a]P: no significant activity
[4]; pre-exposure, 10 μM
  B[a]P mutagenicity (revertant colonies/plate; mean ± SEM): 177.0±11.3 revertant colonies/plate
  Mutant frequency (benzo[a]pyrene): 2.81
[4]; pre-exposure, 20 μM
  B[a]P mutagenicity (revertant colonies/plate; mean ± SEM): 153.7±7.0 revertant colonies/plate
  Mutant frequency (benzo[a]pyrene): 2.52

## N#Cc1ccc(-c2ccc(-c3cccs3)o2)cc1F [Compound 4d, 2-Fluoro-4-(5-(thiophen-2-yl)furan-2-yl)benzonitrile]
[1]; 25 μM
  Viability at fluoroarylbichalcophene concentrations (% of control): 71.7±5.0 % of control
[1]; 50 μM
  Viability at fluoroarylbichalcophene concentrations (% of control): 59.7±4.7 ^a % of control
[1]; 100 μM
  Viability at fluoroarylbichalcophene concentrations (% of control): 3.0±0.2 ^a % of control
[2]; 10 μM
  Fluoroarylbichalcophene mutagenicity (revertant colonies/plate; mean ± SEM): 68.7±6.0 revertant colonies/plate
[2]; 20 μM
  Fluoroarylbichalcophene mutagenicity (revertant colonies/plate; mean ± SEM): 67.7±6.1 revertant colonies/plate
[3]; co-exposure, 10 μM
  NaN3 mutagenicity (revertant colonies/plate; mean ± SEM): 47.7±2.7 revertant colonies/plate
[3]; [8]
  Mutant frequency (sodium azide): 0.92
[3]; co-exposure, 20 μM
  NaN3 mutagenicity (revertant colonies/plate; mean ± SEM): 49.7±6.4 revertant colonies/plate
[3]; [5]
  Mutant frequency (sodium azide): 0.94
[3]; pre-exposure, 10 μM
  NaN3 mutagenicity (revertant colonies/plate; mean ± SEM): 36.0±2.7 revertant colonies/plate
[3]; [6]
  Mutant frequency (sodium azide): 0.69
[3]; pre-exposure, 20 μM
  NaN3 mutagenicity (revertant colonies/plate; mean ± SEM): 29.7±4.0 revertant colonies/plate
[3]; [7]
  Mutant frequency (sodium azide): 0.56
[4]; co-exposure, 10 μM
  B[a]P mutagenicity (revertant colonies/plate; mean ± SEM): 287.7±16.0 revertant colonies/plate
  Mutant frequency (benzo[a]pyrene): 4.38
[4]; co-exposure, 20 μM
  B[a]P mutagenicity (revertant colonies/plate; mean ± SEM): 204.0±5.3 revertant colonies/plate
  Mutant frequency (benzo[a]pyrene): 3.29
[4]; co-exposure
  Antimutagenic potential against B[a]P: no significant activity
[4]; pre-exposure, 10 μM
  B[a]P mutagenicity (revertant colonies/plate; mean ± SEM): 271.0±16.5 revertant colonies/plate
  Mutant frequency (benzo[a]pyrene): 4.12
[4]; pre-exposure, 20 μM
  B[a]P mutagenicity (revertant colonies/plate; mean ± SEM): 271.0±12.2 revertant colonies/plate
  Mutant frequency (benzo[a]pyrene): 4.37

## N#Cc1ccc(-c2ccc(-c3cccs3)s2)cc1F [Compound 4e, 4-(2,2′-Bithiophen-5-yl)-2-fluorobenzonitrile]
[1]; 25 μM
  Viability at fluoroarylbichalcophene concentrations (% of control): 104.0±9.9 % of control
[1]; 50 μM
  Viability at fluoroarylbichalcophene concentrations (% of control): 64.7±8.1 ^a % of control
[1]; 100 μM
  Viability at fluoroarylbichalcophene concentrations (% of control): 22.3±2.2 ^a % of control
[2]; 10 μM
  Fluoroarylbichalcophene mutagenicity (revertant colonies/plate; mean ± SEM): 65.3±6.2 revertant colonies/plate
[2]; 20 μM
  Fluoroarylbichalcophene mutagenicity (revertant colonies/plate; mean ± SEM): 66.7±6.7 revertant colonies/plate
[3]; co-exposure, 10 μM
  NaN3 mutagenicity (revertant colonies/plate; mean ± SEM): 36.7±4.7 revertant colonies/plate
[3]; [8]
  Mutant frequency (sodium azide): 0.66
[3]; co-exposure, 20 μM
  NaN3 mutagenicity (revertant colonies/plate; mean ± SEM): 25.0±5.6 revertant colonies/plate
[3]; [5]
  Mutant frequency (sodium azide): 0.48
[3]; pre-exposure, 10 μM
  NaN3 mutagenicity (revertant colonies/plate; mean ± SEM): 24.7±3.5 revertant colonies/plate
[3]; [6]
  Mutant frequency (sodium azide): 0.44
[3]; pre-exposure, 20 μM
  NaN3 mutagenicity (revertant colonies/plate; mean ± SEM): 21.7±2.1 revertant colonies/plate
[3]; [7]
  Mutant frequency (sodium azide): 0.42
[4]; co-exposure, 10 μM
  B[a]P mutagenicity (revertant colonies/plate; mean ± SEM): 282.3±16.6 revertant colonies/plate
  Mutant frequency (benzo[a]pyrene): 4.28
[4]; co-exposure, 20 μM
  B[a]P mutagenicity (revertant colonies/plate; mean ± SEM): 285.0±18.1 revertant colonies/plate
  Mutant frequency (benzo[a]pyrene): 4.38
[4]; co-exposure
  Antimutagenic potential against B[a]P: no significant activity
[4]; pre-exposure, 10 μM
  B[a]P mutagenicity (revertant colonies/plate; mean ± SEM): 241.3±11.0 revertant colonies/plate
  Mutant frequency (benzo[a]pyrene): 3.66
[4]; pre-exposure, 20 μM
  B[a]P mutagenicity (revertant colonies/plate; mean ± SEM): 201.0±10.5 revertant colonies/plate
  Mutant frequency (benzo[a]pyrene): 3.09

## Cl.N=C(N)c1ccc(-c2ccc(-c3ccco3)o2)c(F)c1 [Compound 5a, 4-(2,2′-Bifuran-5-yl)-3-fluorobenzamidine hydrochloride salt]
[1]; 25 μM
  Viability at fluoroarylbichalcophene concentrations (% of control): 102.3±10.2 % of control
[1]; 50 μM
  Viability at fluoroarylbichalcophene concentrations (% of control): 63.3±9.0 ^a % of control
[1]; 100 μM
  Viability at fluoroarylbichalcophene concentrations (% of control): 32.7±2.7 ^a % of control
[2]; 10 μM
  Fluoroarylbichalcophene mutagenicity (revertant colonies/plate; mean ± SEM): 61.0±4.8 revertant colonies/plate
[2]; 20 μM
  Fluoroarylbichalcophene mutagenicity (revertant colonies/plate; mean ± SEM): 65.7±5.8 revertant colonies/plate
[3]; co-exposure, 10 μM
  NaN3 mutagenicity (revertant colonies/plate; mean ± SEM): 73.3±4.1 revertant colonies/plate
[3]; co-exposure, 20 μM
  NaN3 mutagenicity (revertant colonies/plate; mean ± SEM): 39.0±8.1 revertant colonies/plate
[3]; [5]
  Mutant frequency (sodium azide): 0.76
[3]; pre-exposure, 10 μM
  NaN3 mutagenicity (revertant colonies/plate; mean ± SEM): 57.7±11.0 revertant colonies/plate
[3]; pre-exposure, 20 μM
  NaN3 mutagenicity (revertant colonies/plate; mean ± SEM): 22.3±2.1 revertant colonies/plate
[3]; [7]
  Mutant frequency (sodium azide): 0.44
[4]; co-exposure, 10 μM
  B[a]P mutagenicity (revertant colonies/plate; mean ± SEM): 102.0±12.1 revertant colonies/plate
[4]; co-exposure, 20 μM
  B[a]P mutagenicity (revertant colonies/plate; mean ± SEM): 98.3±9.5 revertant colonies/plate
  Mutant frequency (benzo[a]pyrene): 1.65
[4]; pre-exposure, 10 μM
  B[a]P mutagenicity (revertant colonies/plate; mean ± SEM): 209.7±10.3 revertant colonies/plate
  Mutant frequency (benzo[a]pyrene): 3.26
[4]; pre-exposure, 20 μM
  B[a]P mutagenicity (revertant colonies/plate; mean ± SEM): 201.0±11.0 revertant colonies/plate
  Mutant frequency (benzo[a]pyrene): 3.37

## [N-]=[N+]=[N-].[Na+] [NaN3, sodium azide, reference compound]
[3]; NaN3 without fluoroarylbichalcophene, mutant colonies/viable colonies
  Mutant frequency, NaN3 alone: 2.65 (100)
